Common to all, as to type: cell-based
Assay [1] has as its target T1, GABA transporter 2 (Mus musculus, UniProt P31651).
T1 sequence (P31651 whole entry): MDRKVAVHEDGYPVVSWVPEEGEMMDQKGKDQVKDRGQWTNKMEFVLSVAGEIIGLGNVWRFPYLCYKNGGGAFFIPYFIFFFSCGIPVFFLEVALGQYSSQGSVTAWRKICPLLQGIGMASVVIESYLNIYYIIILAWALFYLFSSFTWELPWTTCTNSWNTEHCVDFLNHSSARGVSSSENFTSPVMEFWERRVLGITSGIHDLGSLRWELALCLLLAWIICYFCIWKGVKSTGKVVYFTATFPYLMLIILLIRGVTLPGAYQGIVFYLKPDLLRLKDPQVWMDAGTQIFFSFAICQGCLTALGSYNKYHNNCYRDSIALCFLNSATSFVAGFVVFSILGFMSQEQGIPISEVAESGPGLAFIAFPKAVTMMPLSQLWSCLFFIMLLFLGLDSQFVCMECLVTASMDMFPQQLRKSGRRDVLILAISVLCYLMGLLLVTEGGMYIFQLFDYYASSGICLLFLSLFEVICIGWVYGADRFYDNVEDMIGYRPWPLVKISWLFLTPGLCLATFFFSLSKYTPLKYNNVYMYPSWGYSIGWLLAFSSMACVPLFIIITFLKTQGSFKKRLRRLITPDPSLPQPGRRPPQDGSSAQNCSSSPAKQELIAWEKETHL
In words: Inhibition of mouse BGT1 expressed in HEK293 cells assessed as reduction in [3H]GABA uptake after 3 mins by scintillation counting method. The settings on record: read-out: IC50. The essentials:
(§1)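 HEK293 lines stably expressing a single mouse GAT subtype, kept under blasticidin-S (5 µg/mL) selection. Cells were assayed about 24 h after plating with 30 nM [3H]GABA plus varying compound concentrations for 3 min at 37 °C in HBSS buffered with 20 mM HEPES (1 mM CaCl2, 1 mM MgCl2, pH 7.4). Cells were washed ice-cold and radioactivity counted. IC50 came from sigmoidal variable-slope fits.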

In assay [2] the target is Sodium- and chloride-dependent GABA transporter 1 (Mus musculus, UniProt P31648). In words: Inhibition of mouse GAT1 expressed in HEK293 cells assessed as reduction in [3H]GABA uptake after 3 mins by scintillation counting method. The essentials: as §1
The target in assay [3] is T2, GABA transporter 3 (Mus musculus, UniProt P31649).
T2 sequence (P31649 whole entry): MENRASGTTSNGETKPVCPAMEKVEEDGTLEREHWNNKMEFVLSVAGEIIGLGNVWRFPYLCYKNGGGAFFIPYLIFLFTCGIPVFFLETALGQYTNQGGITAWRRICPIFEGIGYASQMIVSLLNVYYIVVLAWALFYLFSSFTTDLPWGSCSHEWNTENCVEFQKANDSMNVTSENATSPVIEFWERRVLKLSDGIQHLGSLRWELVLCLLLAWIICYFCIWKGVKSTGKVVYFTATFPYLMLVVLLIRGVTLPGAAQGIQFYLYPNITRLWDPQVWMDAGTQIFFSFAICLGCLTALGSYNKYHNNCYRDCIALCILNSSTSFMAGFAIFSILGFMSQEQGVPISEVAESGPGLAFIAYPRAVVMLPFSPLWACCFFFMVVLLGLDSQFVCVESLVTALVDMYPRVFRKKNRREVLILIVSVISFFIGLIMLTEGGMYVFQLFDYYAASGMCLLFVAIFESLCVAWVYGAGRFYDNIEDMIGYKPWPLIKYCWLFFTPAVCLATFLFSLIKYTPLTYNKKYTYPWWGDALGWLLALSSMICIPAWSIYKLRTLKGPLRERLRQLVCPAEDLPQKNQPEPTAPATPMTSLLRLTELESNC
The assay can be described thus: Inhibition of mouse GAT2 expressed in HEK293 cells assessed as reduction in [3H]GABA uptake after 3 mins by scintillation counting method. The essentials: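 HEK293 cells stably expressing mouse GAT2 were kept under blasticidin-S (5 µg/mL) selection. Ice-cold washes preceded scintillation counting. IC50 came from a variable-slope sigmoidal fit.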

Where only a bound is given, the exact number is not on record here.

Drawing on ChEMBL document CHEMBL4028872, “Structure-Activity Relationship, Pharmacological Characterization, and Molecular Modeling of Noncompetitive Inhibitors of the Betaine/γ-Aminobutyric Acid Transporter 1 (BGT1)” (J Med Chem, 2017), this text covers IC50 for 23 compounds.

`O=C(NC1CCN(Cc2c[nH]c3ccccc23)CC1)c1ccc(Cl)nc1Cl`: the half-maximal inhibitory concentration (IC50) is 58 µM in assay [1], more than 300 µM in assay [2] and more than 300 µM in assay [3].
As for `O=C(NC1CCN(Cc2ccccc2)CC1)c1ccc(Cl)cc1`, the 50% inhibitory concentration (IC50) in assay [1] is 77 µM; in assay [2], more than 1000 µM; in assay [3] it was 590 µM.
For `O=C(NC1CCN(Cc2ccccc2)CC1)c1cccnc1Cl`, the IC50 in assay [1] was 1650 µM; in assay [2] it was more than 1000 µM; in assay [3] it was more than 1000 µM.
In the case of `COC(=O)c1cccc(CN2CCC(NC(=O)c3ccc(Cl)nc3Cl)CC2)c1`, the IC50 in assay [1], in assay [2] and in assay [3] was more than 300 µM each time.
`O=C(NC1CCN(Cc2ccccc2)CC1)c1ccccc1Cl`: the 50% inhibitory concentration (IC50) in assay [1] was 151 µM; in assay [2], more than 400 µM; in assay [3], more than 400 µM.
With `O=C(NC1CCN(Cc2ccccc2)CC1)c1ccnc(Cl)c1`, the IC50 in assay [1] was 300 µM; in assay [2], more than 1000 µM; in assay [3] it was more than 1000 µM.
As for `COc1cccc(CN2CCC(NC(=O)c3cccs3)CC2)c1`, the figures for the 50% inhibitory concentration (IC50) in assay [1], in assay [2] and in assay [3] were 390 µM, more than 400 µM and more than 400 µM, respectively.
As for `COc1cccc(CN2CCC(NC(=O)c3cccnc3Cl)CC2)c1`, the IC50 in assay [1] was 1670 µM; in assay [2], more than 1000 µM; in assay [3], more than 1000 µM.
Turning to `O=C(NC1CCN(Cc2cccc(O)c2)CC1)c1ccc(Cl)nc1Cl`, the IC50 in assay [1], in assay [2] and in assay [3] was more than 300 µM throughout.
For the compound `O=C(NC1CCN(Cc2ccccc2)CC1)c1cnccc1Cl`, the 50% inhibitory concentration (IC50) in assay [1] was 39 µM; in assay [2], more than 1000 µM; in assay [3], 150 µM.
For `COc1cccc(CN2CCC(NC(=O)c3ccncc3)CC2)c1` the same measures were more than 1000 µM, more than 1000 µM and more than 1000 µM.
For `COc1cccc(CN2CCC(NC(=O)c3ccc(Cl)cc3Cl)CC2)c1` the same measures were 26 µM, more than 200 µM and more than 200 µM.
For `O=C(O)c1cccc(CN2CCC(NC(=O)c3ccc(Cl)nc3Cl)CC2)c1` the same measures were more than 300 µM, more than 300 µM and more than 300 µM.
For `O=C(NC1CCN(Cc2ccccc2)CC1)c1cccnc1`, the half-maximal inhibitory concentration (IC50) in assay [1], in assay [2] and in assay [3] was more than 1000 µM in each case.
As to `O=C(NC1CCN(Cc2cccs2)CC1)c1ccc(Cl)nc1Cl`, the half-maximal inhibitory concentration (IC50) in assay [1], in assay [2] and in assay [3] was more than 300 µM throughout.
Take `Cc1cc(C)cc(CN2CCC(NC(=O)c3ccc(Cl)cc3Cl)CC2)c1`: the 50% inhibitory concentration (IC50) in assay [1], in assay [2] and in assay [3] was more than 300 µM throughout.
In the case of `O=C(NC1CCN(Cc2cccc([N+](=O)[O-])c2)CC1)c1ccc(Cl)nc1Cl`, the half-inhibitory concentration (IC50) in assay [1], in assay [2] and in assay [3] was more than 300 µM throughout.
As to `Cc1cccc(CN2CCC(NC(=O)c3ccc(Cl)cc3Cl)CC2)c1`, the half-inhibitory concentration (IC50) in assay [1], in assay [2] and in assay [3] was more than 300 µM each time.
With `O=C(NC1CCN(Cc2ccc(-c3ccccc3)cc2)CC1)c1ccc(Cl)nc1Cl`, the IC50 in assay [1], in assay [2] and in assay [3] was more than 300 µM in each case.
Regarding `O=C(NC1CCN(Cc2ccccc2)CC1)c1cccs1`, the results for the IC50 in assay [1], in assay [2] and in assay [3] were 179 µM, more than 400 µM and more than 400 µM, respectively.
Take `NC(=O)c1cccc(CN2CCC(NC(=O)c3ccc(Cl)nc3Cl)CC2)c1`: the 50% inhibitory concentration (IC50) in assay [1], in assay [2] and in assay [3] was more than 300 µM in each case.
For `O=C(NC1CCN(Cc2ccc3c(c2)OCO3)CC1)c1ccc(Cl)nc1Cl`, the IC50 in assay [1] was 60 µM; in assay [2], more than 300 µM; in assay [3], more than 300 µM.
As to `O=C(NC1CCN(Cc2cc(Cl)cc(Cl)c2)CC1)c1ccc(Cl)cc1Cl`, the half-maximal inhibitory concentration (IC50) in assay [1], in assay [2] and in assay [3] was more than 300 µM throughout.

In general, IC50 refers to the midpoint of a concentration-inhibition curve.
